According to ChEMBL document CHEMBL1124115, “Synthesis and biological activity of CCK26-33-related analogues modified in position 31” (J Med Chem, 1988):
Square brackets hold non-standard residues; d marks the D form. Peptide text beside a SMILES is read from it. * marks the point of attachment. sY = N[C@@H](Cc1ccc(OS(=O)(=O)O)cc1)C(=O)O; Nle = CCCC[C@H](N)C(=O)O; Boc = CC(C)(C)OC(=O)*

Assays:
[1] = organism: Cavia porcellus; test: Agonist activity by measuring the ability to stimulate the contraction of the isolated guinea pig ileum.; assay type: functional
[2] = organism: Cavia porcellus; test: Agonist activity by measuring the effect on amylase secretion from guinea pig acini.; assay type: functional
[3] = organism: Cavia porcellus; test: Potency in displacing [3H]Boc(Nle28,Nle31)-CCk27-33 from guinea pig pancreatic acini.; assay type: functional
Method in brief: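 Radioligand binding on guinea pig pancreatic acini with [3H]Boc(Nle28,Nle31)-CCK27-33 at 0.5 nM (KD = 1 nM). Values are mean ± SEM of three separate experiments, each run in triplicate.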

[4] = organism: Mus musculus; test: Potency in displacing [3H]propionyl-CCK-8 from mouse brain membranes.; assay type: functional
Method in brief: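 Displacement of [3H]propionyl-CCK8 at 0.4 nM (KD = 0.2 nM) from brain tissue. Data are mean ± SEM of three independent experiments, each in triplicate.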

[5] = target: T1, Cholecystokinin receptor (Mus musculus, UniProt O08786+P56481); test: Potency in displacing [3H]propionyl-Cholecystokinin from mouse brain membranes.
T1 sequence (O08786 whole entry): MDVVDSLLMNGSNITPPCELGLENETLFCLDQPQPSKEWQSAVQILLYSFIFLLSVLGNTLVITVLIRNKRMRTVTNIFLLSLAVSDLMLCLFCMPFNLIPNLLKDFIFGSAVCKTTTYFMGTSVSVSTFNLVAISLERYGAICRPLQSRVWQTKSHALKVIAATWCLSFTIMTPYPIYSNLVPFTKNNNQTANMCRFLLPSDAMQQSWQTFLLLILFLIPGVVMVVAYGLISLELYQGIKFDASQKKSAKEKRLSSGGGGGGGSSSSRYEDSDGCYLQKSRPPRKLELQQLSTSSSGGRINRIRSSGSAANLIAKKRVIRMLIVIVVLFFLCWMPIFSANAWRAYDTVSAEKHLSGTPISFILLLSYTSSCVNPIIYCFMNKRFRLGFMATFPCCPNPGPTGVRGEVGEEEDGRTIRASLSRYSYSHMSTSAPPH
T1 sequence (P56481 whole entry): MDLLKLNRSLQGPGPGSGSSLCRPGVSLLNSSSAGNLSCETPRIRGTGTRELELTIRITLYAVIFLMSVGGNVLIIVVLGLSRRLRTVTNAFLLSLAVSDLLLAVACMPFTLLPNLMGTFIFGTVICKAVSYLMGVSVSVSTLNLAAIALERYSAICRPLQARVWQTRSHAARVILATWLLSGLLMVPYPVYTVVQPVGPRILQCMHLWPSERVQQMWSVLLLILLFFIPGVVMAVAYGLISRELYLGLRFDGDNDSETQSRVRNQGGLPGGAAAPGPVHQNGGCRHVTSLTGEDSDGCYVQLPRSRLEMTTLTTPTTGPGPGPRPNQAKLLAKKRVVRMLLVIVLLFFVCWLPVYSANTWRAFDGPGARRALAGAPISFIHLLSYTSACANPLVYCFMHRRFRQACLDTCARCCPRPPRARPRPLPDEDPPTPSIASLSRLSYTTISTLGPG
Method in brief: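 Competition binding on brain membranes against [³H]propionyl-CCK₈ used at 0.4 nM (K_D = 0.2 nM). Values are mean ± SEM of three separate experiments, each run in triplicate.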

| SMILES | EC50 [1] | EC50 [2] | Ki [3] | Ki [4] | Ki [5] |
| --- | --- | --- | --- | --- | --- |
| CCCC[C@H](NC(=O)[C@H](Cc1ccc(OS(=O)(=O)O)cc1)NC(=O)OC(C)(C)C)C(=O)NCC(=O)N[C@@H](Cc1c[nH]c2ccccc12)C(=O)N[C@H](CCCN)C(=O)N[C@@H](CC(=O)O)C(=O)N[C@@H](Cc1ccccc1)C(N)=O | 190 nM | 22 nM | 390 nM | 110 nM | – |
| CCCC[C@H](NC(=O)[C@H](Cc1ccc(OS(=O)(=O)O)cc1)NC(=O)OC(C)(C)C)C(=O)NCC(=O)N[C@@H](Cc1c[nH]c2ccccc12)C(=O)N[C@@H](C)C(=O)N[C@@H](CC(=O)O)C(=O)N[C@@H](Cc1ccccc1)C(N)=O (Boc-[sY][Nle]GWADF-NH2) | 110 nM | 25 nM | 1100 nM | 14 nM | – |
| CCCC[C@H](NC(=O)[C@H](Cc1ccc(OS(=O)(=O)O)cc1)NC(=O)OC(C)(C)C)C(=O)NCC(=O)N[C@@H](Cc1c[nH]c2ccccc12)C(=O)N[C@@H](CCC(=O)O)C(=O)N[C@@H](CC(=O)O)C(=O)N[C@@H](Cc1ccccc1)C(N)=O (Boc-[sY][Nle]GWEDF-NH2) | > 1000 nM | > 10000 nM | > 10000 nM | > 10000 nM | – |
| CCCC[C@H](NC(=O)[C@H](Cc1ccc(OS(=O)(=O)O)cc1)NC(=O)OC(C)(C)C)C(=O)NCC(=O)N[C@@H](Cc1c[nH]c2ccccc12)C(=O)N[C@@H](Cc1ccccc1)C(=O)N[C@@H](CC(=O)O)C(=O)N[C@@H](Cc1ccccc1)C(N)=O (Boc-[sY][Nle]GWFDF-NH2) | 11 nM | 3.4 nM | 220 nM | 3.7 nM | – |
| CCCC[C@H](NC(=O)[C@H](Cc1ccc(OS(=O)(=O)O)cc1)NC(=O)OC(C)(C)C)C(=O)NCC(=O)N[C@@H](Cc1c[nH]c2ccccc12)C(=O)N[C@@H](CCCC)C(=O)N[C@@H](CC(=O)O)C(=O)N[C@@H](Cc1ccccc1)C(N)=O (Boc-[sY][Nle]GW[Nle]DF-NH2) | 0.4 nM | 0.16 nM | 2.9 nM | 0.13 nM | – |
| CSCC[C@H](NC(=O)[C@H](Cc1ccc(OS(=O)(=O)O)cc1)NC(=O)[C@@H](N)CC(=O)O)C(=O)NCC(=O)N[C@@H](Cc1c[nH]c2ccccc12)C(=O)N[C@@H](CCSC)C(=O)N[C@@H](CC(=O)O)C(=O)N[C@@H](Cc1ccccc1)C(N)=O [SINCALIDE] | 0.7 nM | 0.13 nM | 2.5 nM | – | 0.3 nM |
